Assay outcomes deposited in PubChem by Sanford-Burnham Center for Chemical Genomics.
Rows were chosen to be rich in hits. Some 4.4% of all compounds tested hit in one or more screens of this group.
EBI2 antag – EBI2 receptor antagonists, beta-arrestin recruitment, primary screen, cell-based, luminescence, 7a,25-OHC stimulation, uHTS. 360,000 tested, 0.81% active. AID 651636, 2012. inhibition, % at 5 µM. G-protein coupled receptor 183 (Homo sapiens), P32249. 7a,25-OHC stimulated; in the data active = inhibition above about 38%;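 note: enzyme fragment complementation signal reports receptor beta-arrestin coupling in cells; 0% = agonist plus DMSO wells and 100% = wells without agonist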
Target sequence (P32249 whole entry, looked up, the tested form may be a part): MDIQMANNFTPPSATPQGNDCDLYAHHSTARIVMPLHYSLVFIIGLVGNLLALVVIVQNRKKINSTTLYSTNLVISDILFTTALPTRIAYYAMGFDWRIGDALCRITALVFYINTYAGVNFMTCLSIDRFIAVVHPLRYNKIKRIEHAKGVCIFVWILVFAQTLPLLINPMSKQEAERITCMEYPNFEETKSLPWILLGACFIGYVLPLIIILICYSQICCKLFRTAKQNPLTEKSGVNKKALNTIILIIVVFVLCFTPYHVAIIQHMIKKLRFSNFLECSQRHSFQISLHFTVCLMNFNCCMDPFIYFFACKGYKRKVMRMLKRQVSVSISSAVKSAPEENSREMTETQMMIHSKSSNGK
GRIN3A LBD mod – binders of NR3A ligand-binding domain, primary screen, biophysical, differential scanning fluorimetry, uHTS; Glutamate receptor ionotropic, NMDA 3A (GRIN3A) ligand-binding domain; NR3A LBD differential scanning fluorimetry, Tm shift; 0% = protein alone, 100% = glycine-bound protein; Tm shift relative to glycine control, % at 25 µM; 340,000 tested, 2.5% active; AID 1259313, 2017;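 active = melting temperature shift of at least 10% of the positive control shift, at one fixed dose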
SENP1 inh – human SENP1 catalytic domain inhibitors, primary screen, biochemical, FRET, uHTS; Sentrin-specific protease 1 (Homo sapiens), Q9P0U3; inhibition, % at 10 µM; AID 624204, 2012; 360,000 tested, 0.21% active; recombinant SENP1 catalytic domain, CyPet-SUMO1-YPet FRET cleavage;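 active = inhibition at least 30% at 10 µM, raw YFP signal under a set limit, fluorescence ratio 0.5 to 1.5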;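 note: 0% = enzyme with DMSO and 100% = no enzyme wells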
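material = recombinant human SENP1 catalytic domain, His6-tagged | quantity = 20 pM enzyme | reagent = 25 nM SUMO1 FRET substrate | compound dosing = 10 µM single point, 0.5% DMSO | timing = 50 min enzyme reaction, room temperature, light-protected | detection = FRET, CFP and YFP emission | control set = no-enzyme low, enzyme-DMSO high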
MPTP block – mitochondrial permeability transition pore inhibitors, primary screen, biochemical, isolated mouse mitochondria, absorbance | Ca2+ swelling absorbance, 30 min | inhibition, % at 10 µM | 360,000 tested, 1.4% active | AID 602449, 2012;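 active = inhibition of 50% or more, scaled per plate between neutral and stimulator controls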;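 note: 0% = DMSO wells given calcium and 100% = 1 mM EGTA wells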
Rh123 counter – fluorescence retest of MPTP screen hits in isolated mitochondria, single concentration; shares compounds with MPTP block; membrane potential, Rhodamine 123 fluorescence; inhibition, % at 10 µM; 5,000 tested, 78% active; AID 624504, 2012; in the data active = inhibition above about 22%;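 note: 0% = DMSO vehicle and 100% = positive control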
MPTP abs DR – mitochondrial permeability transition pore inhibitors, dose response, biochemical, absorbance, uHTS hits | isolated mitochondria swelling | shares compounds with MPTP block | 780 tested, 58% active | AID 651561, 2012 | IC50, µM; in the data active = IC50 below about 20 µM
MPTP counter DR – fluorescent counter-screen in isolated mitochondria, dose response, counter-screen for MPTP inhibitor project, biochemical, fluorescence, uHTS hits | shares compounds with MPTP block | isolated mitochondria counterscreen, fluorescence read-out | IC50, µM | 780 tested, 49% active | AID 651564, 2012; in the data active = IC50 below about 80 µM
* marks the source's active call; other numbers are inactive results; i = inactive; · = no result given.

SMILES	EBI2 antag	GRIN3A LBD mod	SENP1 inh	MPTP block	Rh123 counter	others
Nc1ncnc(N2CCOCC2)n1	3.2	1.3	0.1	-0.4	·
COc1ccccc1NC(=O)CNC(=O)c1ccc(Br)o1	12.7	-1.2	0.6	0.6	·
CC(=O)N(C)c1ccc(NC(=O)CCN2C(=O)c3ccccc3C2=O)cc1	-10.5	3.4	-1.4	0.9	·
O=C(Nc1nc(-c2ccc(F)c(F)c2)cs1)Nc1ccc(F)cc1F	37.0	4.9	2.9	5.6	·
O=C(CCN1CCN(Cc2ccccc2)CC1)Nc1ccc(OCc2ccccc2)cc1	-6.3	-1.1	3.7	85.6*	17.0	MPTP abs DR=7.34*;MPTP counter DR=13.1*
CCCSc1nnc(NC(=O)Nc2ccccc2)s1	0.8	2.1	-0.3	90.2*	78.0*
O=C(c1ccccc1)N1N=C(c2cccs2)CC1c1ccccc1O (centres undefined)	-9.1	-3.0	0.5	1.7	·
CC(NC(=O)Nc1cccc([N+](=O)[O-])c1)(C(F)(F)F)C(F)(F)F	-11.6	-4.3	-0.7	106.1*	101.9*
CC(Cc1cccs1)NC(=O)Nc1cccc(Cl)c1 (centres undefined)	-0.7	-6.1	1.8	87.3*	86.2*
CC(C)S(=O)(=O)C1=NSC2=NC(=O)/C(=C\c3ccc(-c4ccccc4)o3)C(=N)N21	-0.1	7.1	-25.5	105.8*	68.4*
O=C(OCCN(C1=NS(=O)(=O)c2ccccc21)c1ccc(Cl)cc1)c1ccco1	3.1	-1.2	1.5	-5.2	·
CCN(Cc1ccccc1)S(=O)(=O)CCNC(=O)c1ccccc1	-9.2	0.8	3.4	-1.0	·
COc1ccc(-c2ccc3c(c2)S(=O)(=O)c2cccc(C(=O)NC4CC4)c2C3=O)cc1OC	-8.5	-1.4	-5.4	0.6	·
Cc1ccc2c(c1)C(=O)CC1(CCCC1)O2	-15.8	1.4	0.9	-2.4	·
Fc1ccc(Nc2nc(NCc3ccco3)c3ccccc3n2)cc1	-3.1	10.2*	-5.7	85.7*	81.8*
CC(C)(C)OC(=O)N1CCCC(C(=O)Nc2ccc(C(=O)NC3CC3)cc2)C1 (centres undefined)	-7.0	0.9	0.7	168.3*	2.9	MPTP abs DR=>100;MPTP counter DR=>80
COCCn1c(C)cc(C(=O)CSc2nc3ccccc3c(=O)[nH]2)c1C	0.0	2.2	-3.8	64.4*	14.3	MPTP abs DR=i;MPTP counter DR=44.7*
O=C(Nc1ccc(N2CCCCC2)c(S(=O)(=O)Nc2ccccc2Cl)c1)c1cccnc1	24.3	-0.8	1.0	2.3	·
Cn1c(=O)n(C)c2cc(S(=O)(=O)NCCc3ccccc3)ccc21	2.0	-0.4	-1.7	59.2*	23.8*
CC(C)(C)c1ccc(C(=O)N2CCN(c3nc4ccccc4o3)CC2)cc1	-4.2	-2.5	2.5	52.2*	43.9*
c1ccc(CNc2nc(NCc3ccccc3)c3sccc3n2)cc1	-17.7	·	1.1	91.3*	103.7*
CCCCc1ccc(NC(=S)Nc2ccc(Cl)c(S(=O)(=O)N(C)C)c2)cc1	-3.7	5.4	-0.5	96.9*	75.8*
CSc1nc(NC(C)=O)nc(C)c1Br	-0.9	-0.2	0.9	-6.6	·
COCCCn1c(SCc2nnc(-c3ccc(OC)c(OC)c3)o2)nc2ccccc2c1=O	13.4	1.5	4.3	0.7	·
CC(C)(C)OC(=O)NCCCCCc1cn([C@@H](CO)C(=O)NCCCCCCCCCCC(=O)N2CCN(C(=O)OC(C)(C)C)CC2)nn1	-47.0	-2.3	-0.3	98.8*	108.5*
Cn1nc(C(C)(C)C)cc1C(=O)NCc1cc(F)cc2c1OCOC2	-5.9	0.8	2.9	92.3*	83.9*
Oc1ccc(Br)cc1-c1cc(-c2ccccc2Cl)[nH]n1	25.9	23.4*	1.4	73.6*	58.7*
